Usually pIC50 stands for the IC50 on a negative log10 scale, so that one unit is a factor of ten. Lower therefore signals a large IC50. The T/C is the result in the treated group divided by that in the control group, in per cent.

For one assay, the system named is P388. Nature of the assay: Cytotoxicity evaluated against P388 cells. The assay is classed as functional, cell-based. Particulars: Mus musculus.
Assay [1] is filed under the species Homo sapiens. Nature of the assay: Cytotoxicity evaluated against human tumor. The assay is classed as functional. The method, boiled down:
(§1)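 NCI panel of about 55 human tumor cell lines covering leukemia, melanoma, non-small-cell lung, colon, CNS, ovarian, renal, prostate and breast cancers, with some compounds tested on small-cell lung instead of prostate and breast.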

The next assay concerns L1210. Put plainly: Cytotoxicity evaluated against L1210 cells. In kind it is functional, cell-based. The following applies: Mus musculus.
The test system of assay [2] is Mus musculus. Put plainly: Optimal value of the percentage reduction of the median treated COLO 205 tumor weight compared to the median control tumor weight at the dose of 16.8 mg/kg. In kind it is functional. The method, boiled down:
(§2)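 The NCI Developmental Therapeutics Program passaged human tumor xenografts in athymic mice. % T/C is the optimal ratio of median treated to median control tumor weight. Tumor-growth delay (% ILS) was the increase in median days for treated tumors to reach a set size compared with controls.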

For assay [3], the system named is Mus musculus. Nature of the assay: Percentage increase in the median time in days for the KM12 treated tumor to reach a certain size compared to controls at the dose of 25 mg/kg. In kind it is functional. The method, boiled down: (§3)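 Human tumor xenografts passaged in athymic mice, tested by the NCI Developmental Therapeutics Program. %ILS is the percentage increase in median days for treated tumors to reach a set size versus untreated controls.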

For assay [4], the system named is Mus musculus. Put plainly: Percentage increase in the median time in days for the CAKI-1 treated tumor to reach a certain size compared to controls at the dose of 16.8 mg/kg. In kind it is functional. The method, boiled down:
as §3

The test system of assay [5] is Mus musculus. Nature of the assay: Optimal value of the percentage reduction of the median treated KM12 tumor weight compared to the median control tumor weight at the dose of 16.8 mg/kg. In kind it is functional. In short, it runs like this: as §2
Assay [6] has as its system Mus musculus. Put plainly: Percentage increase in the median time in days for the COLO 205 treated tumor to reach a certain size compared to controls at the dose of 16.8 mg/kg. In kind it is functional. The method, boiled down:
as §3

The subject of assay [7] is Mus musculus. Put plainly: Optimal value of the percentage reduction of the median treated CAKI-1 tumor weight compared to the median control tumor weight at the dose of 16.8 mg/kg. The assay is classed as functional. The method, boiled down: as §2
Assay [8] is filed under the species Homo sapiens. Put plainly: Cytotoxicity evaluated against human tumor. In kind it is functional. The method, boiled down: as §1
For assay [9], the system named is Mus musculus. Put plainly: Percentage increase in the median time in days for the SW-620 treated tumor to reach a certain size compared to controls at the dose of 80 mg/kg. In kind it is functional. In short, it runs like this:
as §3

The test system of assay [10] is Mus musculus. Put plainly: Percentage increase in the median time in days for the COLO 205 treated tumor to reach a certain size compared to controls at the dose of 200 mg/kg. The assay is classed as functional. In short, it runs like this: as §3
For assay [11], the system named is Mus musculus. Nature of the assay: Percentage increase in the median time in days for the NCI-H522 treated tumor to reach a certain size compared to controls at the dose of 80 mg/kg. The assay is classed as functional. The method, boiled down: as §3
In assay [12] the test system is Mus musculus. Nature of the assay: Optimal value of the percentage reduction of the median treated SW-620 tumor weight compared to the median control tumor weight at the dose of 80 mg/kg. The assay is classed as functional. The method, boiled down:
as §2

Assay [13] has as its system Mus musculus. Put plainly: Optimal value of the percentage reduction of the median treated COLO 205 tumor weight compared to the median control tumor weight at the dose of 200 mg/kg. In kind it is functional. The method, boiled down: as §2
The test system of assay [14] is Mus musculus. Nature of the assay: Optimal value of the percentage reduction of the median treated NCI-H522 tumor weight compared to the median control tumor weight at the dose of 80 mg/kg. In kind it is functional. The method, boiled down:
as §2

pIC50: −log10 of the molar value.

`CC[N+]1(C)CC[C@@](O)(c2ccc(OC)cc2)[C@H](C(=O)c2ccc(OC)cc2)C1` (stereo partly drawn): the pIC50 was 6.01 with P388 and 4.99 in the assay listed under Homo sapiens [1].
Take `CC[N+]1(C)CC[C@@](O)(/C=C/c2ccc(C)cc2)[C@H](C(=O)/C=C/c2ccc(C)cc2)C1` (stereo partly drawn): the values for the pIC50 with P388 and in the assay on L1210 were 6.21 and 4.86, respectively.
Take `CC[N+]1(C)CC[C@@](O)(c2ccc(C)cc2)[C@H](C(=O)c2ccc(C)cc2)C1` (stereo partly drawn): the pIC50 is 5.68 in the assay on P388 and 4.30 in the assay listed under Homo sapiens [1].
With `CC[N+]1(C)CC[C@@](O)(c2ccc(Cl)c(Cl)c2)[C@H](C(=O)c2ccc(Cl)c(Cl)c2)C1` (stereo partly drawn), the pIC50 was 5.64 in the assay with P388, 4.47 in the assay on L1210 and 5.02 in the assay listed under Homo sapiens [1].
In the case of `CC[N+]1(C)CC[C@@](O)(c2ccc(Cl)cc2)[C@H](C(=O)c2ccc(Cl)cc2)C1` (stereo partly drawn), the pIC50 with P388 is 5.82; in the assay filed under Homo sapiens [1] it was 4.89.
For the molecule `CC[N+]1(C)CC[C@@](O)(c2ccccc2)[C@H](C(=O)c2ccccc2)C1` (stereo partly drawn), the pIC50 with P388 was 5.89.
For the molecule `CC[N+]1(C)CC[C@@](O)(/C=C/c2ccccc2)[C@H](C(=O)/C=C/c2ccccc2)C1.[Br-]` (stereo partly drawn), the T/C was determined as 20% in the assay on Mus musculus [2], 45% in the assay with Mus musculus [5] and 43% in the assay on Mus musculus [7]. Besides, the ILS at 25 mg/kg in the assay with Mus musculus [3] worked out at 5%. In addition, the pIC50 in the assay on P388 was 5.64; in the assay filed under Homo sapiens [1], 5.08. Besides, the ILS at 16.8 mg/kg with Mus musculus [4] is 6%; with Mus musculus [6], 14%.
`CC[N+]1(C)CC[C@@](O)(/C=C/c2ccc(Cl)c(Cl)c2)[C@H](C(=O)/C=C/c2ccc(Cl)c(Cl)c2)C1` (stereo partly drawn): the pIC50 with P388 is 6.19; with L1210, 4.67; in the assay listed under Homo sapiens [1], 5.66.
Take `CCN1CC[C@@](O)(/C=C/c2ccc(Cl)c(Cl)c2)[C@H](C(=O)/C=C/c2ccc(Cl)c(Cl)c2)C1`: the pIC50 was 6.40 in the assay with P388 and 6.42 in the assay listed under Homo sapiens [1].
Consider `CCN(CC)CC(C)(C)C(=O)/C=C/c1ccc(Cl)cc1`, for which the results for the negative logarithm of the IC50 (pIC50) in the assay with P388 and in the assay on L1210 were 5.66 and 5.19, respectively.
Turning to `O=C(CCN1CCN(CCC(=O)c2ccccc2)CC1)c1ccccc1`, the pIC50 in the assay with P388 is 5.55; in the assay on L1210, 5.01.
In the case of `CCN1CC[C@@](O)(/C=C/c2ccccc2)[C@H](C(=O)/C=C/c2ccccc2)C1`, the results for the pIC50 with P388, in the assay on L1210 and in the assay listed under Homo sapiens [1] were 5.85, 5.28 and 5.56, respectively.
For `CCN1CC[C@@](O)(/C=C/c2ccccc2C)[C@H](C(=O)/C=C/c2ccccc2C)C1`, in that order: 5.72, 4.90 and 5.61.
For `CCN(CC)CCC(=O)c1ccc(C)cc1`, in that order: 5.66, 4.67 and 4.58.
`CCN1CC[C@@](O)(c2ccc(Cl)c(Cl)c2)[C@H](C(=O)c2ccc(Cl)c(Cl)c2)C1`: the pIC50 was 5.51 in the assay on P388 and 4.78 in the assay listed under Homo sapiens [1].
As to `CCN(CC)CCC(=O)/C=C/c1ccc(C)cc1`, the pIC50 with P388 was 5.96; with L1210 it was 4.28.
Turning to `CCN1CC[C@@](O)(c2ccc(Cl)cc2)[C@H](C(=O)c2ccc(Cl)cc2)C1`, the pIC50 was 5.29 in the assay on P388, 4.80 in the assay with L1210 and 4.08 in the assay listed under Homo sapiens [1].
For the molecule `CCN(CC)CCC(=O)/C=C/c1ccc(Cl)c(Cl)c1`, the pIC50 is 6.41 with P388, 4.21 in the assay with L1210 and 5.42 in the assay listed under Homo sapiens [1].
Consider `CCN1CC[C@@](O)(/C=C/c2ccc(OC)cc2)[C@H](C(=O)/C=C/c2ccc(OC)cc2)C1`, for which the pIC50 in the assay listed under Homo sapiens [8] was 5.08; in the assay with P388 it was 5.30; with L1210, 4.59.
On to `CCN1CC[C@@](O)(/C=C/c2ccc(C)cc2)[C@H](C(=O)/C=C/c2ccc(C)cc2)C1.Cl`, for which the ILS at 80 mg/kg is 9% in the assay with Mus musculus [9] and -2% in the assay on Mus musculus [11]. In addition, the pIC50 is 5.68 with P388, 5.22 with L1210 and 5.30 in the assay filed under Homo sapiens [1]. The ILS at 200 mg/kg with Mus musculus [10] turned out to be 28%. Further, the T/C is given as 32% in the assay with Mus musculus [12], 57% in the assay with Mus musculus [13] and 23% in the assay on Mus musculus [14].
Consider `CCN(CC)CCC(=O)c1ccc(Cl)cc1`, for which the pIC50 in the assay on P388 is 5.49; in the assay on L1210, 4.43.
Consider `CCN(CC)CCC(=O)/C=C/c1ccccc1`, for which the pIC50 is 5.77 in the assay on P388, 4.59 in the assay on L1210 and 5.01 in the assay listed under Homo sapiens [1].
As to `CCN(CC)CCC(=O)c1ccc(Cl)c(Cl)c1`, the pIC50 with P388 was 6.51; with L1210, 4.44; in the assay listed under Homo sapiens [1], 4.49.
With `CCN(CC)CCC(=O)/C=C/c1ccc(Cl)cc1`, the pIC50 in the assay with P388 is 6.52; with L1210, 4.39.
As to `CCN1CC[C@@](O)(c2ccc(OC)cc2)[C@H](C(=O)c2ccc(OC)cc2)C1`, the results for the pIC50 with P388, in the assay with L1210 and in the assay filed under Homo sapiens [1] were 5.38, 4.87 and 4.71, respectively.
For `CCN1CC[C@@](O)(c2ccc(C)cc2)[C@H](C(=O)c2ccc(C)cc2)C1`, in that order: 5.07, 4.42 and 4.60.
For `CCN(CC)CCC(=O)c1ccccc1`, in that order: 5.59, 4.69 and 4.60.
`CCN1CC[C@@](O)(c2ccc(O)cc2)[C@H](C(=O)c2ccc(O)cc2)C1`: the pIC50 was 5.85 in the assay on P388, 5.01 in the assay on L1210 and 4.68 in the assay listed under Homo sapiens [1].
With `CCN(CC)CCC(=O)c1ccc(OC)cc1`, the pIC50 with P388 is 5.80; in the assay with L1210, 4.36.
`CCN1CC[C@@](O)(/C=C/c2ccc(C)cc2C)[C@H](C(=O)/C=C/c2ccc(C)cc2C)C1`: the pIC50 is 5.59 in the assay with P388 and 4.68 in the assay with L1210.
In the case of `CCN(CC)CCC(=O)/C=C/c1ccc(OC)cc1`, the pIC50 with P388 was 6.17; in the assay on L1210, 4.35.
`O=C(/C=C/c1ccccc1)CCN1CCN(CCC(=O)/C=C/c2ccccc2)CC1`: the pIC50 in the assay with P388 is 6.21; in the assay with L1210, 5.24; in the assay filed under Homo sapiens [1] it was 4.92.
In the same order, the values of `CCN1CC[C@@](O)(c2ccccc2)[C@H](C(=O)c2ccccc2)C1` are 5.97, 4.70 and 4.52.
In the same order, the values of `CCN1CC[C@@](O)(/C=C/c2ccc(Cl)cc2)[C@H](C(=O)/C=C/c2ccc(Cl)cc2)C1` are 5.96, 5.16 and 4.59.
With `N[C@@H](Cc1ccc(N(CCCl)CCCl)cc1)C(=O)O`, the pIC50 in the assay listed under Homo sapiens [1] was 4.58.

The values are drawn from ChEMBL document CHEMBL1131136, “4-(beta-Arylvinyl)-3-(beta-arylvinylketo)-1-ethyl-4-piperidinols and related compounds: a novel class of cytotoxic and anticancer agents” (J Med Chem, 1998).
